# Calls of active or inactive are those of the source.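 The calls were made as follows, unless noted: active = potentiation averaged over duplicate wells exceeding buffer-only control mean by more than 3 SD; inactive = the rest.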
# Key:
# [1] = thallium flux activation in parental CHO cells, counter-screen for KCNQ1 potentiator project (AID 493006;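 active = duplicate-averaged activation above buffer control mean plus 5 SD of those controls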;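 as to activation: fluorescence ratio of max minus min over baseline after K+ and Tl+ depolarization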); conditions: parental CHO-K1 cells, FluxOR thallium flux, at 10 µM; hits give high values
# Procedure, shortened: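 Material: untransfected host CHO-K1 cells with FluxOR thallium dye. Timing: overnight 37 °C plating, 90 min RT dye, 20 min compound. Detection: kinetic FluxOR fluorescence, 10 s baseline, 110 s after stimulus. Read-out basis: max-minus-min fluorescence over baseline, percent of buffer-to-R-L3 span. Replicates: duplicate wells per compound, percent values averaged.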
# [2] = target: Potassium voltage-gated channel subfamily KQT member 1 (Homo sapiens) (UniProt P51787); experiment: KCNQ1 potassium channel potentiators, confirmation, FluxOR thallium flux, CHO cells, duplicates (AID 493007); conditions: KCNQ1 cell line, FluxOR thallium flux fluorescence, at 10 µM; hits give high values, % of reference activator effect, buffer zero;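 as to outcome: cells depolarized by a potassium plus thallium sulfate stimulus after compound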
# Chain of Potassium voltage-gated channel subfamily KQT member 1 (Homo sapiens) (P51787 whole entry, looked up): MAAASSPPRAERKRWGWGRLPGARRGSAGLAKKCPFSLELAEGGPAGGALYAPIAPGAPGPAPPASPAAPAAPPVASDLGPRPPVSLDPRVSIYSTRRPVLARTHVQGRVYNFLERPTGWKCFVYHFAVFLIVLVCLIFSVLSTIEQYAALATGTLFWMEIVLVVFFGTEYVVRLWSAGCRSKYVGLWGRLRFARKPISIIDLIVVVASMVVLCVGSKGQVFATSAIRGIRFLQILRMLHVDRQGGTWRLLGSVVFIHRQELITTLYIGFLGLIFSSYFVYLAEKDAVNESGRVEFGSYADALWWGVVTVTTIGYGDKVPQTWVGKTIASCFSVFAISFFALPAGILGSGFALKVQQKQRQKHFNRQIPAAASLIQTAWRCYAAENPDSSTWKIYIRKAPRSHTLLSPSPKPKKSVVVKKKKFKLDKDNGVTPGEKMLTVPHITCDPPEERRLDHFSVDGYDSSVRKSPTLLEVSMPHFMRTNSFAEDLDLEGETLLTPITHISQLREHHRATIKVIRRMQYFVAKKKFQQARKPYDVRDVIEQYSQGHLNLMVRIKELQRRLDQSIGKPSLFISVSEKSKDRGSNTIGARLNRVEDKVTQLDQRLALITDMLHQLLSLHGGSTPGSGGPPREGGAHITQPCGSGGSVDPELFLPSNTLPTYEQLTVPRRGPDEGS
# Procedure, shortened: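 Test system – KCNQ1-expressing CHO cell line · Incubation – FluxOR dye loading 90 min, compound exposure 20 min, room temperature · Detection – FluxOR Tl+ flux fluorescence, 10 s baseline plus 110 s recording · Controls – buffer-only wells as 0% and R-L3 activator as 100%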
# [3] = target: Potassium voltage-gated channel subfamily KQT member 2 (Rattus norvegicus) (UniProt O88943); experiment: rat KCNQ2 channel potentiation, selectivity assay for KCNQ1 potentiator project, KCNQ2-CHO-K1 cells (AID 493009;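 active = mean duplicate potentiation above the buffer control mean plus 5 SD of buffer wells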;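 also: assay conditions were tuned for KCNQ1 rather than KCNQ2 modulators; signal is max minus min fluorescence divided by baseline after thallium stimulus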); conditions: FluxOR thallium flux fluorescence, at 10 µM; hits give high values, scaled: buffer 0, activator control 100
# Chain of Potassium voltage-gated channel subfamily KQT member 2 (Rattus norvegicus) (O88943 whole entry, looked up): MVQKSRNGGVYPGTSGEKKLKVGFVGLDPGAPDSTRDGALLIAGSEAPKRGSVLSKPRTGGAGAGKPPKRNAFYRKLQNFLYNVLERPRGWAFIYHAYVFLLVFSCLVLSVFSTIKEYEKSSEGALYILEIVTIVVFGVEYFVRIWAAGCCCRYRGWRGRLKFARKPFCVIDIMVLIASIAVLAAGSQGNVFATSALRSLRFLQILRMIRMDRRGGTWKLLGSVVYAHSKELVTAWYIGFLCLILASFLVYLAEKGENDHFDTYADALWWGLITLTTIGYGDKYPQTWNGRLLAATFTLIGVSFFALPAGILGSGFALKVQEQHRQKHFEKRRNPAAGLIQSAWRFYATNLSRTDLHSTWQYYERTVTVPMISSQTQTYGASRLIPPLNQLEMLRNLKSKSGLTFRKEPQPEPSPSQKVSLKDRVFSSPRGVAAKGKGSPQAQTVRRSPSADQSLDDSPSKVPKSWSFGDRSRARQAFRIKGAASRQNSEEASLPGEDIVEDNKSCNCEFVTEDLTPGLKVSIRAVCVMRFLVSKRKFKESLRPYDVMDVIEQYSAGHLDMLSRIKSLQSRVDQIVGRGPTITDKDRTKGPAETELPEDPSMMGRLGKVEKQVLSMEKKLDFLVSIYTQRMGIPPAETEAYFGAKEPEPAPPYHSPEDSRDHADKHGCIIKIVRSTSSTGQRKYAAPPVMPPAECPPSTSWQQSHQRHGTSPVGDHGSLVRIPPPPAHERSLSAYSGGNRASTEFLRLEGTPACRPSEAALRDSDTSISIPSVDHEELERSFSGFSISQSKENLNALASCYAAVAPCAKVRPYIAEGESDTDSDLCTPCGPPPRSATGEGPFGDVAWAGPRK
# [4] = target: Potassium voltage-gated channel subfamily KQT member 1 (Homo sapiens) (UniProt P51787); experiment: KCNQ1 channel current potentiators, confirmation, orthogonal assay for KCNQ1 potentiator project, IonWorks patch clamp, KCNQ1-CHO cells (AID 493184;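 active = current rise at least 3 SD above the untreated control mean in each of two repeat wells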); conditions: automated patch clamp current, at 10 µM; hits give high values
# Procedure, shortened: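 Read-out: Percent current increase versus pre-compound level | Assay system: CHO cells carrying KCNQ1 | Measured by: Automated perforated-patch electrophysiology | Medium: External bath solution at pH 7.4 | Dosing: One dose, 10 µM final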
Compound,outcome [1],potentiation [2],outcome [3],outcome [4],outcome [2],potentiation [3],activation [1]
O=C(NC(=S)Nc1ccc(N2CCOCC2)c(Cl)c1)c1sc2ccccc2c1Cl,inactive,35.5% (active),inactive,inactive,–,–,–
Cc1noc(C)c1COc1ccc(CC(=O)NCc2ccccc2)cc1,inactive,–,inactive,inactive,inactive,–,–
CCOC(=O)C(=NCC1CCCO1)NNc1ccccc1Cl (configuration not stated),inactive,–,inactive,inactive,inactive,–,–
CCOC(=O)c1c(NC(=S)NCCc2ccccc2)sc2c1CC(C(C)C)OC2 (configuration not stated),inactive,32% (active),–,inactive,–,146% (active),–
CCN1C(=O)/C(=C\C(=O)c2cccs2)c2cc(Br)ccc21,inactive,–,inactive,inactive,inactive,–,–
Cc1c(N2C(=O)/C(=C\c3ccccc3O)SC2=S)c(=O)n(-c2ccccc2)n1C,–,200% (active),–,inactive,–,392% (active),398% (active)
Cc1ccc(S(=O)(=O)NCC(c2ccc3c(c2)OCO3)N2CCOCC2)cc1 (configuration not stated),inactive,–,inactive,inactive,inactive,–,–
O=C(Nc1nnc(-c2ccc3c(c2)CCCC3)o1)c1ccccc1,–,130% (active),–,inactive,–,400% (active),266% (active)
COc1cccc2sc(Nc3nnc(-c4ccc(F)cc4)o3)nc12,–,202% (active),–,inactive,–,521% (active),394% (active)
O=C(CSc1ccc2ccccc2n1)Nc1ccc(N2CCOCC2)cc1,inactive,–,inactive,inactive,inactive,–,–
Cc1ccccc1C(=O)NNC(=O)C(=O)Nc1cccc(Cl)c1C,–,168% (active),–,inactive,–,406% (active),346% (active)
O=C(/C=C/c1ccccc1)C1C(=O)c2ccccc2C1=O,inactive,25.5% (active),–,inactive,–,146% (active),–
CCOc1ccc(CCNC(=O)CSc2nc3ncc(Cl)cc3[nH]2)cc1OCC,inactive,–,inactive,inactive,inactive,–,–
CC(C)(C)NC(=O)C(=O)NNC(=O)c1cccc(Br)c1,–,34% (active),–,inactive,–,229% (active),242% (active)
CN1C(=O)CC(N2CCN(CC(=O)N3CCCC3)CC2)C1=O (configuration not stated),inactive,–,inactive,inactive,inactive,–,–
Cc1ccc(Cc2cnc(N3C(=N)SC(c4ccccc4)C3=O)s2)cc1 (configuration not stated),inactive,–,inactive,inactive,inactive,–,–
CCCCC(=O)N(c1ccc(OCC)cc1)C1C=CS(=O)(=O)C1 (configuration not stated),inactive,–,inactive,inactive,inactive,–,–
c1csc(-c2csc3ncnc(NCCCN4CCOCC4)c23)c1,inactive,–,inactive,inactive,inactive,–,–
CCOC(=O)c1ccc(NC(=S)N2CCSC2c2ccc(Br)cc2)cc1 (configuration not stated),inactive,–,inactive,inactive,inactive,–,–
CCCCN(CCCC)C(=S)N/N=C/c1c(C)[nH]n(-c2ccccc2)c1=O,–,123% (active),–,inactive,–,239% (active),198% (active)
Cc1ccc(-n2cnnn2)c2cccnc12,inactive,–,inactive,inactive,inactive,–,–
S=c1[nH]c(-c2ccc(Cl)cc2)cs1,–,206% (active),–,inactive,–,525% (active),634% (active)
COc1ccccc1NS(=O)(=O)c1cc(NC(=O)c2cnccn2)ccc1N1CCOCC1,–,54% (active),–,inactive,–,248% (active),222% (active)
Cc1ccc(N=Nc2ccc(O)c3ncccc23)cc1,–,52.5% (active),–,inactive,–,229% (active),185% (active)
Fc1ccc(/C=N/NC(=S)Nc2ccc(Cl)cc2)cc1F,inactive,–,inactive,inactive,inactive,–,–
CCOc1ccc(NC(=O)Cn2nnc(-c3ccccc3NC(=O)c3cccs3)n2)cc1,inactive,–,inactive,inactive,inactive,–,–
CCc1cc(-c2n[nH]c(C)c2-c2nc3ccccc3s2)c(O)cc1OCC(=O)NN,inactive,–,inactive,inactive,inactive,–,–
COC(=O)c1ccsc1NC(=O)CN1CCN(Cc2ccc3c(c2)OCO3)CC1,inactive,–,inactive,inactive,inactive,–,–

# Source: PubChem BioAssay
